Measured values as given in ChEMBL document CHEMBL1122231, “Synthesis, benzodiazepine receptor binding, and anticonvulsant activity of 2,3-dihydro-3-oxo-5H-pyrido[3,4-b][1,4]benzothiazine-4-carbonitriles” (J Med Chem, 1983).

Assays:
[1] = target: GABA-A receptor; anion channel; assay: Inhibition of binding of tritiated 3[H]diazepam radioligand to rat brain homogenates; format: tissue-based
Method in brief: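 Rat brain membranes incubated with [3H]diazepam (final 4 μM) and six to eight concentrations of test drug, 30 °C for 10 min, then 4 °C for 20 min. Reactions were stopped by vacuum filtration through glass-fiber filters. Nonspecific binding was defined with 4 μM unlabeled diazepam. IC50 is the concentration giving 50% inhibition of [3H]diazepam binding to membranes.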

Mus musculus [2] = assay: Inhibition of pentylenetetrazole (PTZ) induced convulsions in mice at 4 mg/kg after 30 min; 1/10; format: functional
Mus musculus [3] = assay: Inhibition of pentylenetetrazole (PTZ) induced convulsions in mice at 64 mg/kg after 60 min; 2/10; format: functional
Mus musculus [4] = assay: Inhibition of pentylenetetrazole (PTZ) induced convulsions in mice at 64 mg/kg after 30 min; 2/10; format: functional
Mus musculus [5] = assay: Inhibition of pentylenetetrazole (PTZ) induced convulsions in mice at 4 mg/kg after 30 min; 0/10; format: functional
Mus musculus [6] = assay: Inhibition of pentylenetetrazole (PTZ) induced convulsions in mice at 100 mg/kg after 60 min; 2/10; format: functional
Mus musculus [7] = assay: Inhibition of pentylenetetrazole (PTZ) induced convulsions in mice at 10 mg/kg after 60 min; 0/10; format: functional
Mus musculus [8] = assay: Inhibition of pentylenetetrazole (PTZ) induced convulsions in mice at 64 mg/kg after 30 min; 5/10; format: functional
Mus musculus [9] = assay: Inhibition of pentylenetetrazole (PTZ) induced convulsions in mice at 100 mg/kg after 60 min; 8/10; format: functional
Mus musculus [10] = assay: Inhibition of pentylenetetrazole (PTZ) induced convulsions in mice at 10 mg/kg after 60 min; format: functional; settings: 1 h
Mus musculus [11] = assay: Inhibition of pentylenetetrazole (PTZ) induced convulsions in mice at 10 mg/kg after 60 min; 3/10; format: functional
Mus musculus [12] = assay: Inhibition of pentylenetetrazole (PTZ) induced convulsions in mice at 10 mg/kg after 60 min; 1/10; format: functional
Mus musculus [13] = assay: Inhibition of pentylenetetrazole (PTZ) induced convulsions in mice at 100 mg/kg after 60 min; 6/10; format: functional
Mus musculus [14] = assay: Inhibition of pentylenetetrazole (PTZ) induced convulsions in mice at 4 mg/kg after 30 min; format: functional; settings: 0.5 h
Mus musculus [15] = assay: Inhibition of pentylenetetrazole (PTZ) induced convulsions in mice at 64 mg/kg after 60 min; 10/10; format: functional
Mus musculus [16] = assay: Inhibition of pentylenetetrazole (PTZ) induced convulsions in mice at 64 mg/kg after 30 min; 1/10; format: functional
Mus musculus [17] = assay: Inhibition of pentylenetetrazole (PTZ) induced convulsions in mice at 64 mg/kg after 30 min; 4/10; format: functional
Mus musculus [18] = assay: Minimum effective dose after intraperitoneal administration; format: functional; settings: ip, read-out: MED
Mus musculus [19] = assay: Inhibition of pentylenetetrazole (PTZ) induced convulsions in mice at 64 mg/kg after 60 min; 1/10; format: functional
Mus musculus [20] = assay: Inhibition of pentylenetetrazole (PTZ) induced convulsions in mice at 64 mg/kg after 30 min; 0/10; format: functional
Mus musculus [21] = assay: Inhibition of pentylenetetrazole (PTZ) induced convulsions in mice at 64 mg/kg after 60 min; 0/10; format: functional
Mus musculus [22] = assay: Inhibition of pentylenetetrazole (PTZ) induced convulsions in mice at 4 mg/kg after 30 min; 2/10; format: functional
Mus musculus [23] = assay: Inhibition of pentylenetetrazole (PTZ) induced convulsions in mice at 64 mg/kg after 60 min; 7/10; format: functional

N#Cc1c(O)ncc2c1Nc1ccccc1S2(=O)=O
IC50 [1]: 11000 nM | No. of mice protected (Mus musculus [2]): 1 | No. of mice protected (Mus musculus [3]): 2 | No. of mice protected (Mus musculus [4]): 2

N#Cc1c(O)ncc2c1Nc1ccc(Br)cc1S2
IC50 [1]: 8000 nM | No. of mice protected (Mus musculus [5]): 0 | No. of mice protected (Mus musculus [6]): 2 | No. of mice protected (Mus musculus [7]): 0 | No. of mice protected (Mus musculus [8]): 5

N#Cc1c(O)ncc2c1Nc1ccccc1[S+]2[O-] (stereo unspecified)
IC50 [1]: 4250 nM | No. of mice protected (Mus musculus [9]): 8 | ED50 (Mus musculus [10]): 41 mg/kg | No. of mice protected (Mus musculus [11]): 3

N#Cc1c(O)ncc2c1Nc1ccc(Cl)cc1S2(=O)=O
IC50 [1]: 634 nM | No. of mice protected (Mus musculus [2]): 1 | No. of mice protected (Mus musculus [8]): 5

N#Cc1c(O)ncc2c1Nc1ccc([N+](=O)[O-])cc1S2
IC50 [1]: 800 nM | No. of mice protected (Mus musculus [5]): 0 | No. of mice protected (Mus musculus [6]): 2 | No. of mice protected (Mus musculus [12]): 1

N#Cc1c(O)ncc2c1Nc1cc(Cl)ccc1[S+]2[O-] (stereo unspecified)
IC50 [1]: 35000 nM | No. of mice protected (Mus musculus [5]): 0 | No. of mice protected (Mus musculus [7]): 0 | No. of mice protected (Mus musculus [13]): 6 | No. of mice protected (Mus musculus [4]): 2

N#Cc1c(O)ncc2c1Nc1cc(Cl)ccc1S2
IC50 [1]: 400 nM | ED50 (Mus musculus [10]): 32 mg/kg | No. of mice protected (Mus musculus [12]): 1 | ED50 (Mus musculus [14]): 26 mg/kg | No. of mice protected (Mus musculus [15]): 10

N#Cc1c(O)ncc2c1Nc1ccc(Cl)cc1S2
IC50 [1]: 320 nM | No. of mice protected (Mus musculus [6]): 2

Cn1cc2c(c(C#N)c1=O)Nc1ccccc1S2
IC50 [1]: 17000 nM | No. of mice protected (Mus musculus [5]): 0 | No. of mice protected (Mus musculus [6]): 2 | No. of mice protected (Mus musculus [16]): 1

Cc1nc(O)c(C#N)c2c1Sc1ccccc1N2
IC50 [1]: 1700 nM | No. of mice protected (Mus musculus [5]): 0 | No. of mice protected (Mus musculus [6]): 2 | No. of mice protected (Mus musculus [16]): 1

N#Cc1c(O)ncc2c1Nc1ccccc1S2
IC50 [1]: 450 nM | No. of mice protected (Mus musculus [17]): 4 | No. of mice protected (Mus musculus [5]): 0 | No. of mice protected (Mus musculus [7]): 0 | minimal effective dose (Mus musculus [18]): 60 mg/kg | No. of mice protected (Mus musculus [19]): 1 | ED50 (Mus musculus [14]): 62 mg/kg

CNC1=Nc2ccc(Cl)cc2C(c2ccccc2)=[N+]([O-])C1 [CHLORDIAZEPOXIDE]
IC50 [1]: 442 nM | ED50 (Mus musculus [14]): 1.25 mg/kg

CN1c2ccccc2Sc2cnc(O)c(C#N)c21
IC50 [1]: 314 nM | No. of mice protected (Mus musculus [5]): 0 | No. of mice protected (Mus musculus [20]): 0 | No. of mice protected (Mus musculus [21]): 0

N#Cc1c(O)ncc2c1Nc1ccc(N)cc1S2
IC50 [1]: 910 nM | No. of mice protected (Mus musculus [8]): 5 | No. of mice protected (Mus musculus [22]): 2 | No. of mice protected (Mus musculus [23]): 7

COc1cc2c(cc1OC)Sc1cnc(O)c(C#N)c1N2
IC50 [1]: 100000 nM | No. of mice protected (Mus musculus [12]): 1 | No. of mice protected (Mus musculus [3]): 2

CN1c2ccccc2Sc2cn(C)c(=O)c(C#N)c21
IC50 [1]: 100000 nM | No. of mice protected (Mus musculus [5]): 0 | No. of mice protected (Mus musculus [8]): 5

N#Cc1c(O)ncc2c1Nc1cc(Cl)ccc1S2(=O)=O
IC50 [1]: 7600 nM | No. of mice protected (Mus musculus [2]): 1 | No. of mice protected (Mus musculus [4]): 2
